SMILES strings stand for the structures.

Drawing on ChEMBL document CHEMBL1158067, “Phenolic glycosides with antioxidant activity from the stem bark of Populus davidiana” (J Nat Prod, 2006), this text covers Activity for twelve compounds.

The data set in a line: ABTS radical scavenging activity assessed as Trolox equivalent antioxidant capacity index. In kind it is physicochemical. In a few lines:
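ABTS radical cation generated from 7 mM ABTS in water plus potassium persulfate (final 2.45 mM), held in the dark at room temperature for 16 h, then diluted with water to A734 0.700 ± 0.020. Diluted radical mixed with compound or Trolox standard in MeOH (final 0–20 µM), kept at ambient temperature. A734 read exactly 6 min after mixing, solvent blanks included. Compounds were dosed to give 10–80% inhibition. Percent absorbance decrease was plotted against concentration and referenced to Trolox.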
Consider `O=C(/C=C/c1ccc(O)cc1)O[C@@H]1O[C@H](CO)[C@@H](O)[C@H](O)[C@H]1O`, for which the Activity is on record as 0.78.
Then `Cc1cc(C(C)(C)C)c(O)c(C(C)(C)C)c1` [BUTYLATED HYDROXYTOLUENE], with 0.8; and `O=C(O)/C=C/c1ccc(O)c(O)c1` [CAFFEIC ACID], with 1.98.
Take `O=C(/C=C/c1ccc(O)cc1)O[C@H]1[C@H](OC2CCCCC2O)O[C@H](CO)[C@@H](O)[C@@H]1O` (some centres not stated) [GRANDIDENTATIN]: the Activity is recorded as 1.27.
As for `O=C(/C=C/c1ccc(O)cc1)OCc1cc(O)ccc1O[C@@H]1O[C@H](CO)[C@@H](O)[C@H](O)[C@H]1O` [POPULOSIDE A], the Activity worked out at 2.07.
Then `O=C(/C=C/c1ccc(O)cc1)OCc1ccccc1O[C@@H]1O[C@H](CO)[C@@H](O)[C@H](O)[C@H]1O` [POPULOSIDE B], with 1.13; and `COc1cc(/C=C/C(=O)OCc2ccccc2O[C@@H]2O[C@H](CO)[C@@H](O)[C@H](O)[C@H]2O)ccc1O` [POPULOSIDE C], with 1.55; and `O=C(/C=C/c1ccc(O)c(O)c1)OCc1ccccc1O[C@@H]1O[C@H](CO)[C@@H](O)[C@H](O)[C@H]1O` [POPULOSIDE], with 1.67.
Consider `OCc1ccccc1O[C@@H]1O[C@H](CO)[C@@H](O)[C@H](O)[C@H]1O` [SALICIN], for which the Activity is 0.21.
Then `O=C(OCc1cc(O)ccc1O[C@@H]1O[C@H](CO)[C@@H](O)[C@H](O)[C@H]1O)c1ccccc1` [SALIREPOSIDE], with 1.01; and `O=C(O[C@H]1[C@H](Oc2ccccc2COC(=O)C2(O)C=CCCC2=O)O[C@H](CO)[C@@H](O)[C@@H]1O)c1ccccc1` (some centres not stated) [TREMULACIN], with 0.12; and `O=C(O[C@H]1[C@H](Oc2ccccc2CO)O[C@H](CO)[C@@H](O)[C@@H]1O)c1ccccc1` [TREMULDIN], with 0.24.
